# Compound activity: PubChem BioAssay, The Scripps Research Institute Molecular Screening Center
# M5 ag – CHRM5 agonism in calcium assay; CHO-K1 hM5 cells, Fluo-8 calcium fluorescence; 0% DMSO wells, 100% maximal acetylcholine response; activation, % at 3 µM; 360,000 compounds, 0.19% hits;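 active = activation above the run's mean over test compounds plus 3 SD, cut at about 23% in these data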;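 also: signal is peak over basal fluorescence ratio across the kinetic read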
# M5 antag – CHRM5 antagonism in calcium assay; P08912; CHO-hM5 cells, Fluo-8 calcium fluorescence, ACh EC80; inhibition, % at 3 µM; 360,000 compounds, 0.59% hits;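 active = inhibition above a per-plate cutoff, the mean of that plate's test compounds plus 3 SD, cut at about 27% in these data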;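 also: 0% = acetylcholine EC80 with DMSO and 100% = DMSO without agonist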
# M4 antag – blocks acetylcholine activation of human M4 receptor | P08173 | CHO-hM4 cells, ACh EC80, Fluo-8 calcium fluorescence | inhibition, % at 3 µM | 360,000 compounds, 0.73% hits | AID 624125;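 active = inhibition above its plate's cutoff, the mean inhibition of sample wells plus 3 SD, cut at about 27% in these data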;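 also: 0% = acetylcholine EC80 with DMSO and 100% = DMSO without agonist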
# Target sequence (P08173 whole entry, looked up): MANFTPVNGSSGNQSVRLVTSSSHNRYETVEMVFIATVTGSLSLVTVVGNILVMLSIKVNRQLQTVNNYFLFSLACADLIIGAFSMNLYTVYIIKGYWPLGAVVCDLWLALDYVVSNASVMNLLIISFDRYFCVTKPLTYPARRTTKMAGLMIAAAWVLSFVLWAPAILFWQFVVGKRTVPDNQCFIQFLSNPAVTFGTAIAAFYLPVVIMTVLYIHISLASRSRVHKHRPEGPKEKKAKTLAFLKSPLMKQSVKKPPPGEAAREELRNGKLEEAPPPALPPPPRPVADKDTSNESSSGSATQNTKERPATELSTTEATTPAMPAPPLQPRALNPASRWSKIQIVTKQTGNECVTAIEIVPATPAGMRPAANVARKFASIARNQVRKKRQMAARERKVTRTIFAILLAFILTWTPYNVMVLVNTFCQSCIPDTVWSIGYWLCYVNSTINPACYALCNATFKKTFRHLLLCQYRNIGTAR
# CHRM5 PAM – positive allosteric modulators of human muscarinic M5 receptor. P08912. CHO-K1 hM5, Fluo-8 calcium, ACh EC20 PAM; 0% = ACh EC20, 100% = ACh EC100. activation, % at 3 µM. 360,000 compounds, 0.3% hits;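 active = activation above the run cutoff, the mean activation of all test compounds plus 3 SD, cut at about 18% in these data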
#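 Assay system: CHO-K1 hM5 cells / Incubation: Fluo-8 loading 80 min at 37 °C plus 30 min room temperature / Technique: Fluo-8 calcium dye fluorescence, kinetic read / Repeats: single replicate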
# CHRM4 agonist – CHRM4 agonism in calcium assay | CHO-K1 hM4/Gqi5, Fluo-8 calcium fluorescence; vehicle 0%, full acetylcholine response 100% | activation, % at 3 µM | 360,000 compounds, 0.14% hits | AID 624127;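 active = activation above the run mean over all test wells plus 3 SD, cut at about 32% in these data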;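 also: peak over basal fluorescence ratio per well then scaled between controls; 0% = DMSO wells and 100% = acetylcholine at EC100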
# CHRM4 PAM – potentiates acetylcholine response at human M4 receptor. P08173. CHO-K1 hM4/Gqi5, Fluo-8 calcium fluorescence, ACh EC20; 0% = ACh EC20, 100% = maximal ACh. activation, % at 3 µM. 360,000 compounds, 0.4% hits;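 active = activation above its plate's cutoff, the mean activation of sample wells plus 3 SD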
# Active calls of the source: *; ! = repeats disagree. An excerpt weighted towards active compounds, which were near 1.8% of everything screened.
SMILES,M5 ag,M5 antag,M4 antag,CHRM5 PAM,CHRM4 agonist,CHRM4 PAM
O=C(NCCC1=CCCCC1)C(=O)NCCc1ccc(Cl)cc1,-1.9,11.6,-8.0,-1.1,1.9,9.8
O=S(=O)(c1ccc2c(c1)C(O)c1ccccc1CC2)C(F)(F)F (stereo not given),-3.8,16.6,24.9,-25.1,8.8,-18.8
CCOc1ccc(C(=O)NCC(=O)NNC(=O)c2ccco2)cc1OCC,-1.1,4.0,0.3,8.7,-1.1,12.2
C#CCNC(=O)C[C@@H]1C[C@@]2(C(=O)OCC)CCC=C2N(Cc2ccco2)C1=O,1.3,0.8,-10.5,3.0,1.4,28.1*
O=C(c1ccc(Cl)cc1)C1CCN(Cc2ccccc2)CC1,-22.6,-8.1,0.1,-11.7,1.5,-14.1
CCOC(=O)C1CCN(c2nc3ccccc3nc2C(C#N)C(=O)OC(C)C)CC1 (stereo not given),-3.7,1.1,2.6,-3.4,0.4,0.4
C[C@@H]1CN([C@H](C)CO)S(=O)(=O)c2ccc(C#Cc3ccccc3F)cc2O[C@@H]1CN(C)C(=O)Cc1ccccc1,-1.6,-2.4,2.3,-6.3,3.4,-6.2
CCOc1ccc(NC(=O)c2cc3c(=O)n(C)c4ccccc4c3n2C)cc1,4.3,-2.1,-1.3,-0.4,1.2,3.2
OC1(C#CCN2CCCC2)c2ccccc2-c2ccccc21,-21.0,51.2*,47.5*,-31.8,0.9,-55.8
Cc1cccc(C(=O)O/N=C(\N)c2cccc([N+](=O)[O-])c2)c1,0.4,-9.4,10.9,3.7,0.5,8.9
COCCNC(=O)C1(C)CCCN(C(=O)COc2ccccc2)C1 (stereo not given),1.3,0.8,-9.2,-1.6,0.7,1.7
O=C1/C(=C/c2ccc(N3CCOCC3)o2)SC(=Nc2ccccc2)N1CCc1c[nH]c2ccccc12,12.4,12.8,42.2*,1.5,6.3,-20.3
CNC(=O)c1c(NC(=O)CCS(=O)(=O)c2ccc(C)cc2)sc(C)c1C,-0.7,1.6,-2.0,-0.8,1.2,1.2
O[C@@H]1CN(Cc2ccccc2Cl)CC[C@H]1N1CCOCC1,-5.0,15.5,-5.3,-0.5,0.3,-2.8
O=C(Nc1ccc(Cl)c(Cl)c1)OCc1cccnc1,4.8,31.2*,34.2*,-16.3,16.9,-17.0
Cc1occc1C(=O)N/N=C/C=C/c1ccc(N(C)C)cc1,-4.5,12.6,-3.2,-0.9,0.6,2.4
Fc1ccc(-n2c(-c3cc(C4CC4)[nH]n3)n[nH]c2=S)cc1Cl,2.8,-20.4,-1.4,19.4*,0.8,12.3
Cc1cccc(OCC(=O)N/N=C/c2cc([N+](=O)[O-])ccc2N2CCOCC2)c1,-1.1,0.5,4.8,-2.9,0.9,-4.4
c1ccc(-c2ccc(OCCCNC3CCCC3)cc2)cc1,4.2,32.8*,39.2*,-16.5,29.5,-21.6
CCOC(=O)Cn1c2c(c(=N)c3ccccc31)CCC2,-2.4,5.3,-14.6,18.9*,0.4,12.5
O=C(N/N=C1/CCSC1)c1cc(Br)ccc1O,-0.6,45.5*,-5.3,-17.8,8.3,-4.0
COc1ccc(CN2C(=O)c3ccccc3C2c2nnnn2C(C)C)cc1OC (stereo not given),-0.8,-0.6,-17.6,-1.6,1.1,8.4
Cc1c(NC(=O)Nc2cccc(Cl)c2)c(=O)n(-c2ccccc2)n1C,-4.1,13.6,14.1,-4.9,-0.1,-3.5
CCN(C(=O)Cn1nnc(-c2ccccc2)n1)C1CCS(=O)(=O)C1 (stereo not given),0.3,5.0,-12.0,-5.1,-0.7,3.5
C=CCN(C)CC/C=C1\c2ccccc2CSc2ccccc21,-13.6,62.0*,52.1*,-43.0,3.2,-17.4
SMILES,M5 ag,M5 antag,M4 antag,CHRM5 PAM,CHRM4 agonist,CHRM4 PAM
COc1ccc(S(=O)(=O)N(C)CC(=O)Nc2ccccc2OC)cc1,-1.6,1.4,33.9*,-0.3,1.9,1.3
CN1C(=O)N(CC(=O)Nc2ccc3c(c2)OCO3)C(=O)C12CCCCC2,1.5,2.4,-7.4,-0.7,-0.2,-1.4
Cc1c(C(=O)NCc2ccccc2)oc2ccc(S(=O)(=O)N3CCC4(CC3)OCCO4)cc12,5.4,11.5,11.5,-13.5,9.7,-8.3
O=C(COC(=O)c1ccccn1)NC12CC3CC(CC(C3)C1)C2,0.8,4.5,29.7*,7.2,1.5,10.9
Cc1cc(S(=O)(=O)N2CCCCC2)c(C)s1,-6.3,17.9,-17.4,-9.8,-0.6,1.5
O=C(Cc1ccc(NC2=NC3CS(=O)(=O)CC3S2)cc1)NCc1ccccc1 (stereo not given),1.7,1.3,9.2,1.9,0.7,-1.9
CCC1CCCCN1CCCNC(=O)c1cn(CC)c2ccc(S(=O)(=O)N(C)C3CCCCC3)cc2c1=O (stereo not given),-7.6,2.3,32.8*,-4.3,-0.1,-10.6
CCN(CC(=O)Nc1c(F)cccc1F)C(=O)CCC(=O)c1ccc(C)cc1,1.7,8.0,4.0,-8.4,0.6,-2.4
COc1cccc(C(=O)Nc2nc(-c3ccccc3)c(-c3ccccc3)o2)c1,-0.4,1.5,-6.3,-2.3,-0.3,-0.5
C=CCn1c(SCC(=O)NCCc2ccccc2)nnc1C1CC1,-1.7,17.3,-7.3,-17.0,16.0,-3.0
Cc1ccc(NC(=O)COC(=O)CC2CCCC2)cc1F,-3.8,12.1,-6.6,6.0,1.8,1.9
O=C(c1ccc(F)cc1)N1CCN2C(=O)c3ccccc3C12c1ccc(Cl)cc1 (stereo not given),-11.0,47.1*,6.5,-17.9,-1.3,-13.7
CCN(CC)CC#CC(OC)(c1ccccc1)c1ccccc1,-11.8,95.5*,57.0*,-15.6,-1.6,-27.2
CC(=O)Nc1cccc(/C(C)=N/Nc2ccc(S(=O)(=O)Nc3ccccc3C(=O)O)cc2[N+](=O)[O-])c1,1.9,8.6,-12.8,-3.2,-1.6,20.3*
O=C(COc1ccccc1[N+](=O)[O-])N(Cc1ccco1)C1CCS(=O)(=O)C1 (stereo not given),-1.6,-8.5,9.7,1.2,0.9,-2.1
O=C(NC(=S)NNC(=O)c1cccs1)c1ccccc1,-3.4,27.2*,12.4,-10.5,0.9,-1.6
